Laboratory results from ChEMBL document CHEMBL4765319, “Identification of a new series of flavopiridol-like structures as kinase inhibitors with high cytotoxic potency” (Eur J Med Chem, 2020).
Activity calls are given as the source filed them. The calls are words filed in the database; no cut-off is given here.

What was measured:
SK-OV-3 = test: Antiproliferative activity against human SKOV3 cells assessed as reduction in cell viability incubated for 72 hrs by CellTiter-Blue fluorescence assay; settings: SK-OV-3, 72 h
Sus scrofa [1] = species on record: Sus scrofa; test: Inhibition of porcine CK1delta/epsilon assessed as residual activity at 10 uM in presence of ATP by ADP-glo luminescent assay relative to control
[2] = biological target: T1, CDK9/cyclin T1 (Homo sapiens) (UniProt O60563+P50750); test: Inhibition of human CDK9/cyclin T assessed as residual activity at 1 uM in presence of ATP by ADP-glo luminescent assay relative to control; assay type: protein-complex assay
Procedure, shortened: (§1)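 Human kinases assayed by ADP-Glo luminescence with 10 μM ATP, compound at 10 or 1 μM. Activity is expressed as % of maximal activity relative to a DMSO control, mean n = 2.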

NCI-N87 = test: Antiproliferative activity against human NCI-N87 cells assessed as reduction in cell viability incubated for 72 hrs by CellTiter-Blue fluorescence assay; settings: NCI-N87, 72 h
[3] = biological target: CDK2/Cyclin A2 (Homo sapiens) (UniProt P24941+P20248); test: Inhibition of human CDK2/cyclin A assessed as residual activity at 10 uM in presence of ATP by ADP-glo luminescent assay relative to control; assay type: protein-complex assay
Procedure, shortened: as §1

K562 [4] = test: Cell cycle arrest in human K562 cells assessed as accumulation at G2/M phase at 100 nM after 24 hrs by propidium iodide staining-based flow cytometric analysis (reference value: 12.9 %); assay type: functional
HCT-116 [5] = test: Cell cycle arrest in human HCT-116 cells assessed as accumulation at G2/M phase at 100 nM after 24 hrs by propidium iodide staining-based flow cytometric analysis (reference value: 31.5 %); assay type: functional
HCT-116 [6] = test: Cell cycle arrest in human HCT-116 cells assessed as accumulation at S phase at 500 nM after 24 hrs by propidium iodide staining-based flow cytometric analysis (reference value: 47.6 %); assay type: functional
HCT-116 [7] = test: Cell cycle arrest in human HCT-116 cells assessed as accumulation at S phase at 100 nM after 24 hrs by propidium iodide staining-based flow cytometric analysis (reference value: 47.6 %); assay type: functional
Leishmania major = test: Inhibition of Leishmania major CK1 assessed as residual activity at 1 uM in presence of ATP by ADP-glo luminescent assay relative to control
Sus scrofa [8] = species on record: Sus scrofa; test: Inhibition of porcine GSK3alpha/beta assessed as residual activity at 1 uM in presence of ATP by ADP-glo luminescent assay relative to control
Procedure, shortened: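 Porcine brain GSK3α/β, native and affinity-purified. Assayed by ADP-Glo luminescence with 10 μM ATP and 0.010 μg/μl GS-1 peptide substrate. Buffer A: 10 mM MgCl2, 1 mM EGTA, 1 mM DTT, 25 mM Tris-HCl pH 7.5, 50 μg/ml heparin. Compound tested at 10 or 1 μM. Result is % of maximal activity versus DMSO control, mean of n = 2.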

Plasmodium falciparum [9] = test: Inhibition of Plasmodium falciparum GSK3 assessed as residual activity at 1 uM in presence of ATP by ADP-glo luminescent assay relative to control
Procedure, shortened: (§2)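 Recombinant P. falciparum GSK3, bacterially expressed, in buffer A (10 mM MgCl2, 1 mM EGTA, 1 mM DTT, 25 mM Tris-HCl pH 7.5, 50 μg/ml heparin). Substrate 0.010 μg/μl GS-1 peptide, 10 μM ATP, ADP-Glo luminescence. Compound at 10 or 1 μM; % residual activity vs DMSO control, mean n = 2.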

HCT-116 [10] = test: Cell cycle arrest in human HCT-116 cells assessed as accumulation at G0/G1 phase at 100 nM after 24 hrs by propidium iodide staining-based flow cytometric analysis (reference value: 20.9 %); assay type: functional
Sus scrofa [11] = species on record: Sus scrofa; test: Inhibition of porcine CK1delta/epsilon assessed as residual activity at 1 uM in presence of ATP by ADP-glo luminescent assay relative to control
[12] = biological target: Cyclin-dependent kinase 5/CDK5 activator 1 (Homo sapiens) (UniProt Q00535+Q15078); test: Inhibition of human CDK5/p25 assessed as residual activity at 10 uM in presence of ATP by ADP-glo luminescent assay relative to control; assay type: protein-complex assay
Procedure, shortened: as §1

[13] = biological target: T2, Glycogen synthase kinase-3 beta (Homo sapiens, UniProt P49841); test: Inhibition of human GSK3beta assessed as residual activity at 10 uM in presence of ATP by ADP-glo luminescent assay relative to control
Procedure, shortened: as §1
Target sequence in this assay (P49841 whole entry, looked up): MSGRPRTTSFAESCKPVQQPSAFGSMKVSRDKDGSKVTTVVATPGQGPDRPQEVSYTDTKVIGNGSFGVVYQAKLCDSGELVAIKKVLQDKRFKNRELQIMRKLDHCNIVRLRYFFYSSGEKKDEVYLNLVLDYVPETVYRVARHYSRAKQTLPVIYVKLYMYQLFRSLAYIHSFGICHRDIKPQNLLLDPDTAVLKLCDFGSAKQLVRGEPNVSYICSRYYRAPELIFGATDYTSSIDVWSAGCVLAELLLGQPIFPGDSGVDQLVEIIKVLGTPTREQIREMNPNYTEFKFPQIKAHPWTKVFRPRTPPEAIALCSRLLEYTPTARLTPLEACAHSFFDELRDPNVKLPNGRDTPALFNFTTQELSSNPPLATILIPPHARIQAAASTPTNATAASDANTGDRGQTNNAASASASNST

[14] = biological target: T2, Glycogen synthase kinase-3 beta; test: ATP competitive inhibition of human GSK3beta at 500 nM in presence of ATP by ADP-glo luminescent assay
Procedure, shortened: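 HsGSK3β activity by ADP-Glo luminescence with 500 nM inhibitor, or without it, across ATP 3.125 to 100 μM. Residual activity is given as % of a DMSO control, mean (n = 3) ± SD.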
Target sequence in this assay (P49841 whole entry, looked up): as above

K562 [15] = test: Cell cycle arrest in human K562 cells assessed as accumulation at G2/M phase at 50 nM after 24 hrs by propidium iodide staining-based flow cytometric analysis (reference value: 12.9 %); assay type: functional
K562 [16] = test: Cell cycle arrest in human K562 cells assessed as accumulation at S phase at 50 nM after 24 hrs by propidium iodide staining-based flow cytometric analysis (reference value: […]); assay type: functional
K562 [17] = test: Cell cycle arrest in human K562 cells assessed as accumulation at S phase at 100 nM after 24 hrs by propidium iodide staining-based flow cytometric analysis (reference value: […]); assay type: functional
Plasmodium falciparum [18] = test: Inhibition of Plasmodium falciparum GSK3 assessed as residual activity at 10 uM in presence of ATP by ADP-glo luminescent assay relative to control
Procedure, shortened: as §2

[19] = biological target: T1, CDK9/cyclin T1 (Homo sapiens); test: Inhibition of human CDK9/cyclin T assessed as residual activity at 10 uM in presence of ATP by ADP-glo luminescent assay relative to control; assay type: protein-complex assay
Procedure, shortened: as §1

MIA PaCa-2 = test: Potency index, ratio of flavopiridol IC50 to test compound IC50 for human MIA PaCa-2 cells assessed as reduction in cell viability incubated for 72 hrs by CellTiter-Blue resazurin fluorescence assay
HCT-116 [20] = test: Antiproliferative activity against human HCT-116 cells assessed as reduction in cell viability incubated for 72 hrs by CellTiter-Blue fluorescence assay; settings: HCT-116, 72 h
HCT-116 [21] = test: Cell cycle arrest in human HCT-116 cells assessed as accumulation at G0/G1 phase at 200 nM after 24 hrs by propidium iodide staining-based flow cytometric analysis (reference value: 20.9 %); assay type: functional
[22] = biological target: T2, Glycogen synthase kinase-3 beta; test: Inhibition of human GSK3beta in presence of ATP by ADP-glo luminescent assay
Procedure, shortened: (§3)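 Human kinases tested over roughly 0.0003–10 μM by ADP-Glo luminescence with 10 μM ATP, in duplicate. IC50 is taken from dose-response curves.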
Target sequence in this assay (P49841 whole entry): as the sequence (P49841 whole entry, looked up) above

CDK2/Cyclin A2 = CDK2/Cyclin A2 (Homo sapiens, UniProt P24941); test: Inhibition of human CDK2/cyclin A in presence of ATP by ADP-glo luminescent assay; assay type: protein-complex assay
Procedure, shortened: as §3

Sequence of Cyclin-dependent kinase 5/CDK5 activator 1 (Homo sapiens) (Q00535 whole entry): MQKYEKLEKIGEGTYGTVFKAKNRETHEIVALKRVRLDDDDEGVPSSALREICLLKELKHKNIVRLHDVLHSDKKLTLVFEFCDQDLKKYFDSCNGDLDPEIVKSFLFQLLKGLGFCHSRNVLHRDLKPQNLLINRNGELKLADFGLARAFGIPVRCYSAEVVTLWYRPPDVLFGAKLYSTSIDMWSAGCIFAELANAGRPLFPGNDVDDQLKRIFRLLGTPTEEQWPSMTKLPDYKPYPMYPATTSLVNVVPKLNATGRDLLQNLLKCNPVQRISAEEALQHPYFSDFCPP
Sequence of Cyclin-dependent kinase 5/CDK5 activator 1 (Homo sapiens) (Q15078 99-307 partner limits assumed): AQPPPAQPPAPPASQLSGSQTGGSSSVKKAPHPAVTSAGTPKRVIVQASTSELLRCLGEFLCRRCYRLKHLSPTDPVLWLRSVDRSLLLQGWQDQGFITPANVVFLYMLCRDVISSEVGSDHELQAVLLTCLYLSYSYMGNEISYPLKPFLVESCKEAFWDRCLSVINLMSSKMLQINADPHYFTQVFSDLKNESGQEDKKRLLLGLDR

CN1CC=C(c2c(O)cc(O)c3c(=O)cc(-c4ccc(Sc5nc6ccccc6n5C)cc4Cl)oc23)CC1
IC50 (SK-OV-3): 94 nM | Activity (Sus scrofa [1]): 62% | Activity [2]: 1% | IC50 (NCI-N87): 49 nM | Activity [3]: 30% | Activity (K562 [4]): 28.7% | Activity (HCT-116 [5]): 30.7% | Activity (HCT-116 [6]): 25.1% | Activity (HCT-116 [7]): 48.7% | Activity (Leishmania major): 62% | Activity (Sus scrofa [8]): 31% | Activity (Plasmodium falciparum [9]): 80% | Activity (HCT-116 [10]): 20.6% | Activity (Sus scrofa [11]): 90% | Activity [12]: 24% | Activity [13]: 2% | inhibition [14]: Active | Activity (K562 [15]): 22.7% | Activity (K562 [16]): 49.4% | Activity (K562 [17]): 21% | Activity (Plasmodium falciparum [18]): 46% | Activity [19]: -2% | Ratio IC50 (MIA PaCa-2): <=6 | IC50 (HCT-116 [20]): 81 nM | Activity (HCT-116 [21]): 26% | IC50 [22]: 59 nM | IC50 (CDK2/Cyclin A2): 1730 nM
